# Results gathered from unrelated publications.
# Protocols differ between the studies behind these lines.
# Target: Phosphatidylinositol 5-phosphate 4-kinase type-2 beta (PIP4K2B, Homo sapiens, UniProt P78356)
# Sequence (P78356 1-416, as in one of the studies): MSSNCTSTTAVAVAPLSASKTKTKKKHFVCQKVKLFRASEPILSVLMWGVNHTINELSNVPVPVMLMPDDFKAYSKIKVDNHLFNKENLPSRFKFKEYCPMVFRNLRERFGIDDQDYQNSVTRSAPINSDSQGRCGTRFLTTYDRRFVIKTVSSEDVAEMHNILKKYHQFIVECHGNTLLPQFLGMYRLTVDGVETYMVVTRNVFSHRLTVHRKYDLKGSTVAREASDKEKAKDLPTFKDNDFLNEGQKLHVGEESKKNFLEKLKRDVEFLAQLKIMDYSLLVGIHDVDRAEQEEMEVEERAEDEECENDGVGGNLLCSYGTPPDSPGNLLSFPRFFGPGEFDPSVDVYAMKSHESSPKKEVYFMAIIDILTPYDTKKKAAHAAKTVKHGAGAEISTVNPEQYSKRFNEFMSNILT
SMILES,effect on,method,concentration,remaining binding
Cc1nc(N2CC[C@@H](O)C2)ncc1-c1cc(C(F)(F)F)cc2[nH]ncc12,cell-free assay,competition with immobilised ligand,1 µM,100%
O=C(c1ccc(Nc2nccc(-c3cc4ccccc4s3)n2)cc1)N1CCC(N2CCCC2)CC1,binding,competition with immobilised ligand,1 µM,11%
COc1ccnn2ncc(-c3ccnc(N(C)C)n3)c12,binding,,1 µM,100%
COc1cnc(Nc2cccc(S(N)(=O)=O)c2)nc1N1CCN(c2ccccc2)C(=O)C1,binding,competition with immobilised ligand,1 µM,100%
COc1ncc2cc3ccccc3nc2c1C#N,cell-free assay,competition with immobilised ligand,5 µM,100%
Cc1c(NC(=O)c2cc(C(N)=O)nc3cc(F)ccc23)c(C(F)(F)F)nn1Cc1ccc(C#N)cc1,cell-free assay,competition with immobilised ligand,1 µM,88%
O=C(NCCCN1CCOCC1)c1ccc(Nc2ncc(Cl)c(-c3ccc(Cl)s3)n2)cc1,binding,competition with immobilised ligand,1 µM,4.2%
Cc1c(NC(=O)c2cc(C(N)=O)nc3cc(F)ccc23)c(C(F)(F)F)nn1Cc1ccc(C(C)(C)C)cc1,cell-free assay,competition with immobilised ligand,1 µM,91%
CCN1CCN(Cc2ccc(C(=O)Nc3ccc(C)c(Oc4ccc5c(c4)CC(=O)N5)c3)cc2C(F)(F)F)CC1,binding,competition with immobilised ligand,1 µM,100%
C[C@@H]1CCN(c2nccc(-c3cnn4ncccc34)n2)C1,binding,,1 µM,100%
O=C(NCCCN1CCOCC1)c1ccc(Nc2nccc(-c3cc4ccccc4s3)n2)cc1,binding,competition with immobilised ligand,1 µM,11%
Nc1ncc2c(n1)-c1c([nH]c3ccc(C#CC4CC4)cc13)CCCC2,binding,competition with immobilised ligand,1 µM,86%
C[C@H](c1ccnc(Nc2nc3ccc(-c4cc(N(C)C)ncn4)cc3[nH]2)c1)N1CCN(C(=O)CC(F)(F)F)CC1,cell-free assay,competition with immobilised ligand,0.1 µM,75%
CN(c1nccc(-c2cnn3ncccc23)n1)C1CC1,binding,,1 µM,65%
Cc1nc(NC(=O)N2CCC[C@H]2C(N)=O)sc1-c1ccnc(C(C)(C)C(F)(F)F)c1,binding,competition with immobilised ligand,10 µM,100%
CN(C)c1nccc(-c2cnc3ncccn23)n1,binding,,1 µM,100%
Cn1nc(C(F)(F)F)cc1-c1cnc(N2CCc3cc(S(=O)(=O)Nc4c(F)cc(Cl)cc4F)cc(N4CCCC4=O)c32)nc1,cell-free assay,competition with immobilised ligand,1 µM,100%
F[C@@H]1CCN(c2nccc(-c3cnn4ncccc34)n2)C1,binding,,1 µM,79%
O=C(N[C@H]1CCCCC/C=C\C2C[C@@]2(C(=O)O)NC(=O)[C@@H]2C[C@@H](Oc3ccncc3)CN2C1=O)OC1CCCC1 (some centres unmarked),binding,competition with immobilised ligand,1 µM,100%
N[C@@H]1CCN(c2nccc(-c3cnn4ncccc34)n2)C1,binding,,1 µM,100%
O=C(Nc1c[nH]nc1C(=O)NC1CCNCC1)c1cc(F)cc(F)c1,binding,competition with immobilised ligand,1 µM,88%
c1cnn2ncc(-c3ccnc(N4CCC45COC5)n3)c2c1,binding,,1 µM,58%
C[C@@H](c1cccc(C#N)c1)n1cc(Cl)cc(C(N)=O)c1=N,cell-free assay,competition with immobilised ligand,1 µM,73%
